Tests used:
Assay type in all cases: functional
SF-268 [1] = experiment: Anticancer activity against human SF268 cells assessed as cell growth at 100 uM after 48 hrs by sulforhodamine B assay; conditions: SF-268, 48 h, read-out: Activity
IGROV-1 = experiment: Growth inhibition of human IGROV1 cells after 48 hrs by sulforhodamine B assay; conditions: IGROV-1, 48 h
Procedure, shortened: (§1)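 NCI 60-human-tumor-cell-line panel, with compounds tested over a 5-log dose range. Values are taken from dose-response curves as log10 molar concentrations: GI50 is 50% net growth inhibition, TGI is total growth inhibition, and LC50 is 50% net cell death.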

SK-MEL-2 = experiment: Growth inhibition of human SK-MEL-2 cells after 48 hrs by sulforhodamine B assay; conditions: SK-MEL-2, 48 h; procedure, shortened: as §1
OVCAR-4 = experiment: Growth inhibition of human OVCAR4 cells after 48 hrs by sulforhodamine B assay; conditions: OVCAR-4, 48 h; procedure, shortened: as §1
NCI-H460 = experiment: Anticancer activity against human NCI-H460 cells assessed as cell growth at 100 uM after 48 hrs by sulforhodamine B assay; conditions: NCI-H460, 48 h, read-out: Activity
U-251 = experiment: Growth inhibition of human U251 cells after 48 hrs by sulforhodamine B assay; conditions: U-251, 48 h
Procedure, shortened: (§2)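 Run in the NCI 60-human-tumour-cell-line panel, tested over a 5-log dose range. Dose–response curves gave three values per cell line, each as a log10 molar concentration: GI50 (50% inhibition of net cell growth), TGI (total inhibition of net growth) and LC50 (50% net cell death). The mean graph midpoint is the arithmetic mean over all lines, with insensitive lines entered at the highest concentration tested.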

K562 = experiment: Growth inhibition of human K562 cells after 48 hrs by sulforhodamine B assay; conditions: K562, 48 h; procedure, shortened: as §1
NCI-H23 = experiment: Growth inhibition of human NCI-H23 cells after 48 hrs by sulforhodamine B assay; conditions: NCI-H23, 48 h; procedure, shortened: as §1
MCF7 [2] = experiment: Growth inhibition of human MCF7 cells after 48 hrs by sulforhodamine B assay; conditions: MCF7, 48 h; procedure, shortened: as §1
NCI-H322M = experiment: Growth inhibition of human NCI-H322M cells after 48 hrs by sulforhodamine B assay; procedure, shortened: as §1
NCI-H522 = experiment: Growth inhibition of human NCI-H522 cells after 48 hrs by sulforhodamine B assay; conditions: NCI-H522, 48 h; procedure, shortened: as §1
SK-OV-3 = experiment: Growth inhibition of human SKOV3 cells after 48 hrs by sulforhodamine B assay; conditions: SK-OV-3, 48 h; procedure, shortened: as §1
UO-31 = experiment: Growth inhibition of human UO31 cells after 48 hrs by sulforhodamine B assay; conditions: UO-31, 48 h; procedure, shortened: as §2
A549 = experiment: Growth inhibition of human A549 cells after 48 hrs by sulforhodamine B assay; conditions: A549, 48 h; procedure, shortened: as §1
SK-MEL-28 = experiment: Growth inhibition of human SK-MEL-28 cells after 48 hrs by sulforhodamine B assay; conditions: SK-MEL-28, 48 h; procedure, shortened: as §1
M14 = experiment: Growth inhibition of human M14 cells after 48 hrs by sulforhodamine B assay; conditions: M14, 48 h; procedure, shortened: as §1
SW-620 = experiment: Growth inhibition of human SW620 cells after 48 hrs by sulforhodamine B assay; conditions: SW-620, 48 h; procedure, shortened: as §2
MCF7 [3] = experiment: Anticancer activity against human MCF7 cells assessed as cell growth at 100 uM after 48 hrs by sulforhodamine B assay; conditions: MCF7, 48 h, read-out: Activity
MDA-MB-435 = experiment: Growth inhibition of human MDA-MB-435 cells after 48 hrs by sulforhodamine B assay; conditions: MDA-MB-435, 48 h; procedure, shortened: as §1
LOX IMVI = experiment: Growth inhibition of human LOXIMVI cells after 48 hrs by sulforhodamine B assay; procedure, shortened: as §1
UACC-62 = experiment: Growth inhibition of human UACC62 cells after 48 hrs by sulforhodamine B assay; conditions: UACC-62, 48 h; procedure, shortened: as §2
786-0 = experiment: Growth inhibition of human 786-0 cells after 48 hrs by sulforhodamine B assay; conditions: 786-0, 48 h; procedure, shortened: as §1
DU-145 = experiment: Growth inhibition of human DU145 cells after 48 hrs by sulforhodamine B assay; conditions: DU-145, 48 h; procedure, shortened: as §1
SF-268 [4] = experiment: Growth inhibition of human SF268 cells after 48 hrs by sulforhodamine B assay; conditions: SF-268, 48 h; procedure, shortened: as §1
HOP-62 = experiment: Growth inhibition of human HOP62 cells after 48 hrs by sulforhodamine B assay; conditions: HOP-62, 48 h; procedure, shortened: as §1
CAKI-1 = experiment: Growth inhibition of human Caki1 cells after 48 hrs by sulforhodamine B assay; conditions: CAKI-1, 48 h; procedure, shortened: as §1
SK-MEL-5 = experiment: Growth inhibition of human SK-MEL-5 cells after 48 hrs by sulforhodamine B assay; conditions: SK-MEL-5, 48 h; procedure, shortened: as §1
HCT-116 = experiment: Growth inhibition of human HCT116 cells after 48 hrs by sulforhodamine B assay; conditions: HCT-116, 48 h; procedure, shortened: as §1
SF-295 = experiment: Growth inhibition of human SF295 cells after 48 hrs by sulforhodamine B assay; conditions: SF-295, 48 h; procedure, shortened: as §1
[5] = Growth inhibition of human […] cells after 48 hrs by sulforhodamine B assay; procedure, shortened: as §1
[6] = read-out: pLC50 (the source's name) (converted)

COc1cc(OC)cc(Oc2nc3cc(N)cc(N)c3nc2-c2ccccc2)c1 gave a growth at 100 µM (SF-268 [1]) of 1%, a GI50 (IGROV-1) of 2.63 µM and a CC50 (IGROV-1; [6]) of 38 µM. The TGI (IGROV-1; read-out: pTGI (converted)) was 12.3 µM, the GI50 (SK-MEL-2) was 2.29 µM and the CC50 (SK-MEL-2; [6]) was 38 µM. The TGI (SK-MEL-2; read-out: pTGI (converted)) was 10.2 µM, the GI50 (OVCAR-4) was 2.88 µM and the CC50 (OVCAR-4; [6]) was 58.9 µM. For the same molecule, the TGI (OVCAR-4; read-out: pTGI (converted)) was 16.2 µM, the growth at 100 µM (NCI-H460) was 2% and the GI50 (U-251) was 2.63 µM. It also gave a TGI (U-251; read-out: pTGI (converted)) of 10.7 µM, a GI50 (K562) of 3.8 µM and a TGI (K562; read-out: pTGI (converted)) of 32.4 µM. The GI50 (NCI-H23) was 1.7 µM, the TGI (NCI-H23; read-out: pTGI (converted)) was 12.6 µM and the GI50 (MCF7 [2]) was 1.7 µM. The CC50 (MCF7 [2]; [6]) was 14.5 µM, the TGI (MCF7 [2]; read-out: pTGI (converted)) was 4.57 µM and the GI50 (NCI-H322M) was 2.24 µM. It also gave a TGI (NCI-H322M; read-out: pTGI (converted)) of 15.1 µM, a GI50 (NCI-H522) of 0.891 µM and a TGI (NCI-H522; read-out: pTGI (converted)) of 4.27 µM. For the same molecule, the GI50 (SK-OV-3) was 3.47 µM, the CC50 (SK-OV-3; [6]) was 69.2 µM and the TGI (SK-OV-3; read-out: pTGI (converted)) was 16.2 µM. The GI50 (UO-31) was 11.5 µM, the CC50 (UO-31; [6]) was 72.4 µM and the TGI (UO-31; read-out: pTGI (converted)) was 28.8 µM. For the same molecule, the GI50 (A549) was 2.88 µM, the TGI (A549; read-out: pTGI (converted)) was 13.2 µM and the GI50 (SK-MEL-28) was 3.16 µM. The CC50 (SK-MEL-28; [6]) was 38.9 µM, the TGI (SK-MEL-28; read-out: pTGI (converted)) was 15.5 µM and the GI50 (M14) was 1.58 µM. It also gave a CC50 (M14; [6]) of 28.8 µM, a TGI (M14; read-out: pTGI (converted)) of 7.76 µM and a GI50 (SW-620) of 2.24 µM. For the same molecule, the CC50 (SW-620; [6]) was 31.6 µM, the TGI (SW-620; read-out: pTGI (converted)) was 10.2 µM and the growth at 100 µM (MCF7 [3]) was 0%. It also gave a GI50 (MDA-MB-435) of 0.389 µM, a CC50 (MDA-MB-435; [6]) of 5.01 µM and a TGI (MDA-MB-435; read-out: pTGI (converted)) of 1.82 µM. For the same molecule, the GI50 (LOX IMVI) was 2.95 µM, the TGI (LOX IMVI; read-out: pTGI (converted)) was 12.9 µM and the GI50 (UACC-62) was 4.07 µM. It also gave a CC50 (UACC-62; [6]) of 47.9 µM, a TGI (UACC-62; read-out: pTGI (converted)) of 18.2 µM and a GI50 (786-0) of 15.1 µM. The CC50 (786-0; [6]) was over 100 µM, the TGI (786-0; read-out: pTGI (converted)) was 41.7 µM and the GI50 (DU-145) was 21.9 µM. It also gave a CC50 (DU-145; [6]) of over 100 µM, a TGI (DU-145; read-out: pTGI (converted)) of 57.5 µM and a GI50 (SF-268 [4]) of 1.74 µM. For the same molecule, the TGI (SF-268 [4]; read-out: pTGI (converted)) was 7.08 µM, the GI50 (HOP-62) was 2.14 µM and the TGI (HOP-62; read-out: pTGI (converted)) was 12.9 µM. It also gave a GI50 (CAKI-1) of 16.2 µM, a CC50 (CAKI-1; [6]) of 79.4 µM and a TGI (CAKI-1; read-out: pTGI (converted)) of 36.3 µM. It also gave a GI50 (SK-MEL-5) of 1.91 µM, a CC50 (SK-MEL-5; [6]) of 24.5 µM and a TGI (SK-MEL-5; read-out: pTGI (converted)) of 6.46 µM. For the same molecule, the GI50 (HCT-116) was 2.34 µM, the TGI (HCT-116; read-out: pTGI (converted)) was 10 µM and the GI50 (SF-295) was 2.19 µM. It also gave a TGI (SF-295; read-out: pTGI (converted)) of 8.51 µM, a GI50 [5] of 2.88 µM and a TGI ([5]; read-out: pTGI (converted)) of 8.51 µM.
